Three compounds from ChEMBL document CHEMBL4350956, “Paired Utility of Aza-Amino Acyl Proline and Indolizidinone Amino Acid Residues for Peptide Mimicry: Conception of Prostaglandin F2α Receptor Allosteric Modulators That Delay Preterm Birth” (J Med Chem, 2019) can be followed below.

The subject of test [1] is Mus musculus. Put plainly: Suppression of PGF2alpha-induced premature delivery in Timed-pregnant CD-1 mouse assessed as inhibition of PGFalpha-induced myometrial contraction by measuring time of delay in labor at 10 mg administered subcutaneously followed by 0.1 mg, ip bolus injection on day 16 prior to PGF2alpha challenge (reference value: 2 hrs). The format is functional.

Test [2] addresses Prostaglandin F2-alpha receptor (Mus musculus) (UniProt P43117). Nature of the test: Allosteric modulator activity at prostaglandin F2alpha receptor in CD-1 mouse myometrial strips assessed as inhibition of PGF2alpha- induced contraction at 10 uM pre-incubated for 20 mins followed by PGF2alpha challenge. In a few lines:
(§1)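 Myometrial strips; baseline taken as mean tension of spontaneous contractions at start. Pretreated 20 min with modulator, then PGF2α challenge. Tension rise computed as […], X = PGF2α-induced change in mean tension (g), Y = initial reference response (g). % inhibition = (A-B)/A, A without and B with pretreatment. 5 experiments per group; means ± SEM.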

For test [3], the species on record is Mus musculus. Put plainly: Inhibition of spontaneous myometrial contraction in CD-1 mouse assessed as decrease in mean tension at 10 uM. It counts as functional, tissue-based. The following applies: Myometrium.
Test [4] deals with Prostaglandin F2-alpha receptor (Mus musculus) (UniProt P43117). Nature of the test: Allosteric modulator activity at prostaglandin F2alpha receptor in CD-1 mouse myometrial strips assessed as inhibition of PGF2alpha- induced contraction at 1 uM pre-incubated for 20 mins followed by PGF2alpha challenge. In a few lines:
as §1

Test [5] concerns Mus musculus. Put plainly: Suppression of LPS-induced premature delivery in Timed-pregnant CD-1 mouse assessed as inhibition of LPS-induced myometrial contraction at 20 mg administered subcutaneously followed by 0.1 mg, ip bolus injection on day 16 prior to LPS challenge and measured up to day 19. It counts as functional, organism-based. In a few lines: (§2)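 Pregnant mice given LPS (E. coli endotoxin) intraperitoneally on gestational day 16. Test agent 20 mg/kg/day, started on day 16, before LPS; controls received saline. Delivery scored as percentage of animals delivered at 12, 15–24, 24–48 and 72 h after LPS. Average delivery time after LPS also recorded. 5–6 animals per treated group; n=10 for saline controls.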

Test [6] concerns Mus musculus. Nature of the test: Suppression of LPS-induced premature delivery in Timed-pregnant CD-1 mouse assessed as inhibition of LPS-induced myometrial contraction by measuring time of delay in labor at 20 mg administered subcutaneously followed by 0.1 mg, ip bolus injection on day 16 prior to LPS challenge (reference value: 12 hrs). It counts as functional. In a few lines: as §2

In test [7] the test system is Mus musculus. Put plainly: Suppression of LPS-induced premature delivery in Timed-pregnant CD-1 mouse assessed as inhibition of LPS-induced myometrial contraction by measuring percentage of animals delivering at 20 mg administered subcutaneously followed by 0.1 mg, ip bolus injection on day 16 prior to LPS challenge and measured on day 17. It counts as functional. Further details: scale not given: the % may be the effect or the level left. In a few lines: as §2

Active and inactive are the calls of the source. No cut-off for these calls is given here.

Chain of Prostaglandin F2-alpha receptor (Mus musculus) (P43117 whole entry): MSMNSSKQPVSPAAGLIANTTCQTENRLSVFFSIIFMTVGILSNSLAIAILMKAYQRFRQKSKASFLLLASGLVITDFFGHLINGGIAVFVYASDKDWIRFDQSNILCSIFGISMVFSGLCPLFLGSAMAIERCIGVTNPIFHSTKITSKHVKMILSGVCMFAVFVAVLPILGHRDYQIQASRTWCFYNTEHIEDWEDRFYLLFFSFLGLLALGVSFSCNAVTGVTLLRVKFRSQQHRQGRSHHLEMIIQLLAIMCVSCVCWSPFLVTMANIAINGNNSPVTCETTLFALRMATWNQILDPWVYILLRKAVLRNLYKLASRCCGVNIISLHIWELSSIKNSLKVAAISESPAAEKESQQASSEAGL

In the case of `O=C(O)C[C@H](Cc1ccccc1)NC(=O)[C@H](Cc1cccnc1)NC(=O)[C@@H]1CC[C@@H]2CC[C@H](NC(=O)Cc3ccccc3)C(=O)N21`, the Time in the test on Mus musculus [1] is ≤ 42 h.
With `O=C(O)C[C@H](Cc1ccccc1)NC(=O)[C@H](Cc1cccnc1)NC(=O)[C@@H]1CCC2=C(c3ccc(OC(F)(F)F)cc3)C[C@H](NC(=O)Cc3ccccc3)C(=O)N21`, the inhibition result in test [2] and in test [4] was “inactive” in each case. Besides, in the test filed under Mus musculus [3], the inhibition entry is “Active”.
With `O=C(O)C[C@H](Cc1ccccc1)NC(=O)[C@H](Cc1cccnc1)NC(=O)[C@@H]1CCCN1C(=O)N(Cc1ccccc1)NC(=O)Cc1ccccc1`, the inhibition result (in the test with Mus musculus [5]; in test [2]) was “Active” in each case. In addition, in the test on Mus musculus [6], the Time worked out at 24 h. Moreover, the Activity in the test on Mus musculus [7] is on record as <20%.
